Results reported in PMC5367579 (International Journal of Nanomedicine, 2017).
Ends that are not written are not given here.

Columns and labels:
[1] = cited from earlier work
[2] = test system: INS-1 cells; experiment: Insulin receptor beta subunit expression in INS-1 cells; type: cell-based; details: 10 nM SCD/peptides or 210 nM SeNPs/SC, 48 h, Western blot IR-β
[3] = test system: INS-1 cells; experiment: Glucose uptake of INS-1 cells; type: cell-based; details: 10 nM SCD/peptides or 210 nM SeNPs/SC, KRBH buffer with 16.7 mM glucose, 20 min
[4] = test system: db/db mice; experiment: Acute blood glucose lowering after single intraperitoneal dose in db/db mice; type: in vivo; details: 20 nmol/kg single intraperitoneal dose
In short: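 Male 10-week-old db/db mice (type 2 diabetic), six groups of eight, with blood glucose measured before treatment. A single intraperitoneal dose of 20 nmol/kg (dosed by peptide content) was given, diluted in sterile normal saline. Blood glucose was read at 0.5 h, then hourly from 1 to 15 h. Controls were saline (same volume), reference peptides at 20 nmol/kg, and peptide-free nanoparticle carrier at 42.1 μg/kg.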

[5] = test system: db/db mice; experiment: Chronic 12-week daily administration in db/db mice; type: in vivo; details: daily i.p. 12 weeks, 20 nmol/kg (SC 42.1 μg/kg), mean ± SEM, n=8

| Substance | half-life of wild PACAP ([1]; abstract, comparator for SCD half-life, ref not given) | insulin receptor expression level vs PBS group [2] [fold] | glucose uptake [3] [mM] | hypoglycemic effect [4] | CHOL [5] [mmol/L] | Free fatty acid [5] [mEq/L] | HDL-C [5] [mmol/L] | LDL-C [5] [mmol/L] | TG [5] [mmol/L] | Water consumption [5] [g/day] | Whole white fat [5] [g] | half-life ([1]; in vivo) |
| --- | --- | --- | --- | --- | --- | --- | --- | --- | --- | --- | --- | --- |
| pituitary adenylate cyclase activating peptide [PACAP] | ~ 5 min |  |  |  |  |  |  |  |  |  |  |  |
| HSDAVFTDNYTRLRKQVAAKKYLQSIKNKRY-NH2 (C-terminus assumed) [BAY55-9837] |  | 1.25 | 1.44 | momentary hypoglycemic effect within 30 min | 2.55 ± 0.25 | 1.30±0.19 | 1.46 ± 0.20 | 0.63 ± 0.12 | 1.93 ± 0.14 | 27.2 ± 1.90 | 15.3 ± 1.28 | ~ 5 min |
